The values below come from ChEMBL document CHEMBL3797149, “1-Sulfonyl-6-Piperazinyl-7-Azaindoles as potent and pseudo-selective 5-HT6 receptor antagonists” (Bioorg Med Chem Lett, 2016).

Data set [1] addresses T1, D(2) dopamine receptor (Homo sapiens, UniProt P14416). In words: Displacement of [3H]NMSP from human dopamine D2S receptor expressed in CHO cell membrane incubated for 1 hr by scintillation counting method. The format is cell membranes. The method, boiled down: (§1)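 Competition binding: [3H]-LSD displacement for 5-HT6 and [3H]-NMSP displacement for D2. Eight compound concentrations, 5 × 10^-6 to 5 × 10^-13 M, each tested in triplicate. Affinity is reported as Ki.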

Data set [2] concerns CHO. In words: Selectivity ratio of Ki for human dopamine D2S receptor expressed in CHO cell membrane to Ki for human 5HT6 receptor in HEK293 cell membrane. The format is cell-based. Put shortly: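 Ki values come from in-house competition binding: [3H]-LSD displacement at 5-HT6 and [3H]-NMSP displacement at D2. Compounds were tested at eight concentrations from 5×10^-6 to 5×10^-13 M in triplicate. The ratio is D2 Ki divided by 5-HT6 Ki.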

In data set [3] the target is T2, 5-hydroxytryptamine receptor 6 (Homo sapiens, UniProt P50406). Kind of data set: Displacement of [3H]LSD from human 5HT6 receptor in HEK293 cell membrane incubated for 1 hr by scintillation counting method. The format is cell membranes. The method, boiled down:
as §1
A general note: Displacement assays read how much labelled ligand stays bound in the presence of the test substance.

Data set [4] is described as follows: Kinetic solubility in sorensen buffer at pH 7.4 incubated for 1 hr by UV-Visible spectrophotometry. It is filed as physicochemical. As to conditions: read-out: Kinetic_solubility.
Data set [5] concerns the target T1, D(2) dopamine receptor. In words: Displacement of [3H]methyl-spiperone from human recombinant dopamine D2S receptor expressed in HEK293 cells at 1 uM incubated for 60 mins by scintillation counting method relative to control. The format is cell-based. The method, boiled down: (§2)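 Single-point screen at 1 µM (final) within a 106-target panel of neurotransmitter receptors, transporters and ion channels. Read-out is % radioligand displacement.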

The target of data set [6] is D(3) dopamine receptor (Homo sapiens) (UniProt P35462). Kind of data set: Displacement of [3H]methyl-spiperone from human recombinant dopamine D3 receptor expressed in CHO cells at 1 uM incubated for 60 mins by scintillation counting method relative to control. The format is cell-based. Put shortly:
(§3)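 Tested at a single concentration in a contract panel of 106 neurotransmitter receptors, transporters and ion channels. Read-out is percent radioligand displacement.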

Data set [7] has as its target T2, 5-hydroxytryptamine receptor 6. Kind of data set: Displacement of [3H]LSD from human recombinant 5HT6 receptor expressed in CHO cells at 1 uM incubated for 120 mins by scintillation counting method relative to control. It is filed as cell-based. Put shortly: as §2
Data set [8] has as its target 5-hydroxytryptamine receptor 1B (Rattus norvegicus) (UniProt P28564). In words: Displacement of [125I]CYP from 5HT1B receptor in rat cerebral cortex at 1 uM incubated for 120 mins by scintillation counting method relative to control. The format is tissue-based. The method, boiled down:
as §3

A short description of data set [9]: Passive permeability of compound after 4 hrs by sink-PAMPA assay. The format is ADME. The note with it: read-out: permeability. For orientation: The PAMPA barrier holds no transporters, so it reflects passive diffusion.
Data set [10] addresses Cytochrome P450 3A4 (Homo sapiens, UniProt P08684). In words: Inhibition of human recombinant CYP3A4 using 7-benzyloxy-trifluoromethylcoumarin as substrate incubated for 30 mins by fluorescence analysis in presence of NADPH. It is filed as ADME.
Data set [11] has as its target Cytochrome P450 2D6 (Homo sapiens, UniProt P10635). In words: Inhibition of human recombinant CYP2D6 using AMMC as substrate incubated for 45 mins by fluorescence analysis in presence of NADPH. The format is ADME.
The test system of data set [12] is Mus musculus. In words: Procognitive effect in CD1 mouse assessed as reversal of scopolamine-induced amnesia by measuring time spent in open arm in acquisition phase at 0.3 to 10 mg/kg, sc pretreated for 10 mins followed by scopolamine injection measured after 30 mins by elevated […] maze test. The format is functional, organism-based. Put shortly: (§4)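 Elevated plus maze in mice. Test article is given subcutaneously, then scopolamine 10 min later. In the acquisition phase (T1), open-arm time % ([open/(open+enclosed)]×100) and transfer latency to the enclosed arm are recorded. Retention phase (T2) follows 24 h later. n = 13–15 per group; data shown as mean ± SEM and median.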

The subject of data set [13] is Mus musculus. In words: Procognitive effect in CD1 mouse assessed as reversal of scopolamine-induced amnesia by measuring time spent in open arm in retention phase at 0.3 to 10 mg/kg, sc pretreated for 10 mins followed by scopolamine injection measured after 24 hrs by elevated […] maze test. It is filed as functional, organism-based. The method, boiled down: as §4

SMILES strings stand for the structures. The source made the active and inactive calls. No cut-off for these calls is given here.

T1 sequence (P14416 whole entry): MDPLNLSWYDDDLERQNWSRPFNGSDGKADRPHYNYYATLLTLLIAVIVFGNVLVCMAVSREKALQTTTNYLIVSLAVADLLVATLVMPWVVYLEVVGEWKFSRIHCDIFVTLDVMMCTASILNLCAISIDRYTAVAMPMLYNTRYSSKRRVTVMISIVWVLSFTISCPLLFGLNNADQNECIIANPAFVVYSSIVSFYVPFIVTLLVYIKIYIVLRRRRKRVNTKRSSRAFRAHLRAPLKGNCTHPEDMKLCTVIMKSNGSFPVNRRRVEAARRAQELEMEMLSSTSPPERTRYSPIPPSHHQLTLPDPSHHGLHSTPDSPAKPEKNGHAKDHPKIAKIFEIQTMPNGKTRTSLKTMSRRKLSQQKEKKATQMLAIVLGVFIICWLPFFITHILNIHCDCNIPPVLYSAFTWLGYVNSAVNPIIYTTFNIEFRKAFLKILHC
T2 sequence (P50406 whole entry): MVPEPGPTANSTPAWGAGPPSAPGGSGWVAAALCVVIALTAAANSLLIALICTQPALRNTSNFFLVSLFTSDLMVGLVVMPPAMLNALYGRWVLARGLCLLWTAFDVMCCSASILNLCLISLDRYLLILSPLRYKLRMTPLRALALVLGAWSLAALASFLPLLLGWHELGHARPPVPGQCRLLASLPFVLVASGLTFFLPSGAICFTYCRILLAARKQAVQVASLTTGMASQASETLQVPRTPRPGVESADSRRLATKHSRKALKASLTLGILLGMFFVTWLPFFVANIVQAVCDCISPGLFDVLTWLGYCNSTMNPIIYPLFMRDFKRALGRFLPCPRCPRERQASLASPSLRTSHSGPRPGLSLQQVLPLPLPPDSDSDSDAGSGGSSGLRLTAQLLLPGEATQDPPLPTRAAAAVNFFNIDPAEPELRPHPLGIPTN
Chain of Cytochrome P450 2D6 (P10635 whole entry): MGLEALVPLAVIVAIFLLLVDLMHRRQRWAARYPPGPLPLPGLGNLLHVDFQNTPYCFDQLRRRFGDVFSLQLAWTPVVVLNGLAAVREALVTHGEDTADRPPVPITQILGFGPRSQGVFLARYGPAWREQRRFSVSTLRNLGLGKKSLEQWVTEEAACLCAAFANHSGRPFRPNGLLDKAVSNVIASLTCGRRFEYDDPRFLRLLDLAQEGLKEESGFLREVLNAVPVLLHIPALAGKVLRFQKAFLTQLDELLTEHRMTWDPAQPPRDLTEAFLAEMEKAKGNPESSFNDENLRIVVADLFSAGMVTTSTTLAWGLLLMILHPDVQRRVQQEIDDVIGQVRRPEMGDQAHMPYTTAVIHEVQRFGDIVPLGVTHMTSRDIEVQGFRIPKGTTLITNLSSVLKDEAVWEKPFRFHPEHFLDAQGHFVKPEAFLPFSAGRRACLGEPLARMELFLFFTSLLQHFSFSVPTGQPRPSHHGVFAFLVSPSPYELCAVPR
Chain of 5-hydroxytryptamine receptor 1B (Rattus norvegicus) (P28564 whole entry): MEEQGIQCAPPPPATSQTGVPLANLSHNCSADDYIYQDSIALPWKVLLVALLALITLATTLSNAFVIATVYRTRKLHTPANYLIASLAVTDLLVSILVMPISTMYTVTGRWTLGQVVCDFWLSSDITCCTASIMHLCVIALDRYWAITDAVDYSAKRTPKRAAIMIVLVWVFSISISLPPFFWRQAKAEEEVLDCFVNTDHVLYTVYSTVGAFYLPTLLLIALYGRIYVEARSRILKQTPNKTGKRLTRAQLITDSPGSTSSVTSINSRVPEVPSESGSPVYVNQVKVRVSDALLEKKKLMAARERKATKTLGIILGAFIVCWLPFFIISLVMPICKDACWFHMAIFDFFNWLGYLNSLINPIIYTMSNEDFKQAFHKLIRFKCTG
Chain of D(3) dopamine receptor (Homo sapiens) (P35462 whole entry): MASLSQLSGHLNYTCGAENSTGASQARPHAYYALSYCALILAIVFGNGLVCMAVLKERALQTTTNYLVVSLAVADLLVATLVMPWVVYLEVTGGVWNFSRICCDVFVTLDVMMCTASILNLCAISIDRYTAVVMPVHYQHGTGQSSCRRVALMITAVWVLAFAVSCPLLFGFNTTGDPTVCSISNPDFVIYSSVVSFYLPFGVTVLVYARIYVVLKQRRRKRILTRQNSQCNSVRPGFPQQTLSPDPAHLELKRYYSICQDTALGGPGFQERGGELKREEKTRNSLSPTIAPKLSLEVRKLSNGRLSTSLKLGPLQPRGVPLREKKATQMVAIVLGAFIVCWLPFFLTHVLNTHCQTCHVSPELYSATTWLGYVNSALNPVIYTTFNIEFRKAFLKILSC
Chain of Cytochrome P450 3A4 (P08684 whole entry): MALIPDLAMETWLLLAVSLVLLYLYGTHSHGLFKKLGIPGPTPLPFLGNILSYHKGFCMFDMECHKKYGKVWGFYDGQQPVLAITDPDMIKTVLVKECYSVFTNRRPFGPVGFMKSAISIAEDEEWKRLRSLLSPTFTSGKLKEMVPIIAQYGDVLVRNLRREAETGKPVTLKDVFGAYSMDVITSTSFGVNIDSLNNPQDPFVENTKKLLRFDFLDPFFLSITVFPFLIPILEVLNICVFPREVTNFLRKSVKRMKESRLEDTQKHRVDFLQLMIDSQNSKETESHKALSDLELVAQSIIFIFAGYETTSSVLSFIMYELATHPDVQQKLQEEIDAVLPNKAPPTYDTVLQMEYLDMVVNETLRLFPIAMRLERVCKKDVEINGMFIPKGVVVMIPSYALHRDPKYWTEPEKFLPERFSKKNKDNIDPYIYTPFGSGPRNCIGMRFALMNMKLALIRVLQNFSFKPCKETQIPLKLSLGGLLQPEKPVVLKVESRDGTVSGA

The term Ki denotes a measure of affinity in units of concentration, obtained from inhibition or displacement. High values mean lower affinity, low ones higher affinity. With `CC(C)CS(=O)(=O)n1ccc2c(-c3ccccc3)cc(N3CCN(C)CC3)nc21`, the Ki in [1] came out at 547 nM; in data set [3] it was 16 nM. In [2], the Ratio Ki was found to be 35.

With `Cc1noc(C)c1-c1cc(N2CCN(C)CC2)nc2c1ccn2S(=O)(=O)CC(C)C`, the results for the inhibitory constant (Ki) in data set [1] and in [3] were above 2000 nM and 129 nM, respectively. For the same molecule, the Ratio Ki in data set [2] is above 15.

In the case of `CC(C)CS(=O)(=O)n1ccc2c(-c3ccc(=O)[nH]c3)cc(N3CCN(C)CC3)nc21`, the Ki was above 2000 nM in data set [1] and 231 nM in data set [3]. The Ratio Ki in data set [2] is above 8.

Regarding `CC(C)CS(=O)(=O)n1ccc2c(-c3ccc4[nH]ccc4c3)cc(N3CCN(C)CC3)nc21`, the Ki in [1] amounted to 382 nM; in [3], 5 nM. In [2], the Ratio Ki is 76.

Consider `COc1ccc(-c2cc(N3CCN(C)CC3)nc3c2ccn3S(=O)(=O)CC(C)C)cc1`, for which the values for the Ki in data set [1] and in [3] were 22 nM and 2 nM, respectively. For the same molecule, the Ratio Ki in data set [2] stood at 9.

For `COCCS(=O)(=O)n1ccc2c(-c3ccc(C(F)(F)F)cc3)cc(N3CCN(C)CC3)nc21`, the Ki in data set [1] turned out to be 52 nM; in [3], 8 nM. Moreover, in [2], the Ratio Ki stood at 6.

Consider `CC(C)CS(=O)(=O)n1ccc2c(-c3ccc(C(F)(F)F)cc3)cc(N3CCN(C)CC3)nc21.O=C(O)CC(O)(CC(=O)O)C(=O)O`, for which the solubility kinetic at 1 h in data set [4] was found to be 14 µg/mL.

For orientation: inhibition means how much of the control response was suppressed. As usually defined, the IC50 is the concentration at which inhibition is half-maximal. Turning to `CC(C)CS(=O)(=O)n1ccc2c(-c3ccc(C(F)(F)F)cc3)cc(N3CCNCC3)nc21`, the results for the Ki in [1] and in data set [3] were 1700 nM and 3 nM, respectively. The inhibition in data set [5] worked out at 60%; in [6], 94%; in [7] it was 100%; in data set [8], 72%. In data set [9], the Papp at 4 h was found to be 92 ×10⁻⁶ cm/s. Moreover, the IC50 in [10] is below 1100 nM; in [11], above 10000 nM.

Take `CC(C)S(=O)(=O)n1ccc2c(-c3ccc(C(F)(F)F)cc3)cc(N3CCN(C)CC3)nc21`: the figures for the Ki in [1] and in [3] were 25 nM and 6 nM, respectively. Moreover, the Ratio Ki in [2] is 4.

Regarding `CC(C)CS(=O)(=O)n1ccc2c(-c3cnn(C)c3)cc(N3CCN(C)CC3)nc21`, the Ki in [1] was above 2000 nM; in data set [3], 87 nM. Further, the Ratio Ki in [2] was above 23.

For the molecule `CCc1ccc(-c2cc(N3CCN(C)CC3)nc3c2ccn3S(=O)(=O)CC(C)C)cc1`, the Ki is 614 nM in data set [1] and 11 nM in data set [3]. Also, the Ratio Ki in data set [2] came out at 56.

In the case of `CN1CCN(c2cc(-c3ccc(C(F)(F)F)cc3)c3ccn(S(=O)(=O)C4CCCCC4)c3n2)CC1`, the Ki in data set [1] was above 2000 nM; in data set [3], 15 nM. In addition, the Ratio Ki in data set [2] was above 133.

Turning to `CC(C)CS(=O)(=O)n1ccc2c(-c3ccc(C(F)(F)F)cc3)cc(N3CCN(C)CC3)nc21.O=C(O)C(O)C(O)C(=O)O`, in data set [4], the solubility kinetic at 1 h came out at 11 µg/mL.

In the case of `CC(C)CS(=O)(=O)n1ccc2c(-c3ccc(C(F)(F)F)cc3)cc(N3CCN(C)CC3)nc21.O=C(O)/C=C/C(=O)O`, the solubility kinetic at 1 h in data set [4] is 20 µg/mL.

As to `CC(C)CS(=O)(=O)n1ccc2c(-c3ccc(OCc4ccccc4)cc3)cc(N3CCN(C)CC3)nc21`, the Ki in data set [1] amounted to 86 nM; in data set [3] it was 290 nM. Also, in data set [2], the Ratio Ki worked out at 0.3.

As to `CC(C)CS(=O)(=O)n1ccc2c(-c3ccccc3C(F)(F)F)cc(N3CCN(C)CC3)nc21`, the Ki in [1] is 113 nM; in data set [3] it was 24 nM. In addition, in data set [2], the Ratio Ki stood at 5.

Take `CC(C)CS(=O)(=O)n1ccc2c(-c3ccc(C(=O)N(C)C)cc3)cc(N3CCN(C)CC3)nc21`: the Ki in [1] and in data set [3] was above 2000 nM in each case.

Consider `CC(C)CS(=O)(=O)n1ccc2c(-c3ccc(O)cc3)cc(N3CCN(C)CC3)nc21`, for which the Ki in data set [1] worked out at 108 nM; in data set [3] it was 22 nM. For the same molecule, in data set [2], the Ratio Ki amounted to 5.

As for `CC(C)CS(=O)(=O)n1ccc2c(-c3ccc(C#N)cc3)cc(N3CCN(C)CC3)nc21`, the Ki in data set [1] turned out to be 205 nM; in [3] it was 7 nM. In addition, the Ratio Ki in data set [2] turned out to be 29.

In the case of `CN1CCN(c2cc(-c3ccc(C(F)(F)F)cc3)c3ccn(S(C)(=O)=O)c3n2)CC1`, the Ki in data set [1] came to 1230 nM; in data set [3], 54 nM. In data set [2], the Ratio Ki turned out to be 22.

For the molecule `CC(C)CS(=O)(=O)n1ccc2c(-c3ccc(C(F)(F)F)cc3)cc(N3CCN(C)CC3)nc21.O=S(=O)(O)O`, the solubility kinetic at 1 h in [4] was found to be 10 µg/mL.

Consider `CC(C)CS(=O)(=O)n1ccc2c(-c3cccnc3)cc(N3CCN(C)CC3)nc21`, for which the Ki in data set [1] is above 2000 nM; in data set [3], 36 nM. Further, the Ratio Ki in data set [2] is above 55.

As for `Cc1cc(-c2cc(N3CCN(C)CC3)nc3c2ccn3S(=O)(=O)CC(C)C)c(C)s1`, the results for the Ki in data set [1] and in data set [3] were 640 nM and 12 nM, respectively. The Ratio Ki in data set [2] came to 53.

In the case of `CC(C)CS(=O)(=O)n1ccc2c(-c3ccc(C(F)(F)F)cc3)cc(N3CCN(C)CC3)nc21.Cl`, in data set [4], the solubility kinetic at 1 h amounted to 14 µg/mL.

With `CC(C)CS(=O)(=O)n1ccc2c(-c3cccc(C(F)(F)F)c3)cc(N3CCN(C)CC3)nc21`, the Ki in data set [1] is 630 nM; in data set [3], 48 nM. Further, in [2], the Ratio Ki was 13.

On to `CN1CCN(c2cc(-c3ccc(C(F)(F)F)cc3)c3ccn(S(=O)(=O)C4CCOCC4)c3n2)CC1`, for which the values for the Ki in data set [1] and in data set [3] were above 2000 nM and 7 nM, respectively. In addition, in data set [2], the Ratio Ki is above 285.

`Br.CC(C)CS(=O)(=O)n1ccc2c(-c3ccc(C(F)(F)F)cc3)cc(N3CCN(C)CC3)nc21`: the solubility kinetic at 1 h in data set [4] was 65 µg/mL.

Take `CC(C)CS(=O)(=O)n1ccc2c(-c3ccc(C(F)(F)F)cc3)cc(N3CCN(C)CC3)nc21`: the Ratio Ki in data set [2] is 80. Further, the outcome in [12] and in data set [13] was Active.
